Source: ChEMBL document CHEMBL1124503, “The role of position 4 in angiotensin II antagonism: a structure-activity study” (J Med Chem, 1989)
Where a SMILES comes first, the peptide text is derived from it. [ ]: non-standard residue; d: D form. Phe(4-NO2) = N[C@@H](Cc1ccc([N+](=O)[O-])cc1)C(=O)O; Phe(4-I) = N[C@@H](Cc1ccc(I)cc1)C(=O)O; Sar = CNCC(=O)O

How the values were obtained:
[1] = species on record: Oryctolagus cuniculus; test: Agonist, ''ANG II-like'' activity was measured in the in vitro rabbit aorta strip assay; + = mixed agonist-antagonist effects seen above 100n g/mL; type: functional
How it was run: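 Isolated rabbit aorta strip (method of Rioux et al.); contractile agonist activity expressed as percent of the response to ANG II.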

[2] = species on record: Oryctolagus cuniculus; test: Antagonist activity pA2, was measured in the in vitro rabbit aorta strip assay; + = mixed agonist-antagonist effects seen above 100n g/mL; type: functional
How it was run: (§1)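 Isolated rabbit aorta strip (method of Rioux et al.); pA2 against the ANG II dose-response curve, determined at low antagonist doses within the competitive-inhibition range.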

[3] = target: Angiotensin II receptor (Rattus norvegicus) (UniProt P29089+P25095+P35351); test: In vivo blood pressure increase produced by a 1 ug bolus i.v.; type: functional, organism-based
How it was run: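 Rat blood pressure assay (Regoli et al.); agonist activity read as the mmHg rise in blood pressure after a 1 μg intravenous bolus of compound.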

[4] = tested on: Rattus norvegicus; test: Residual ANG II-like antagonist activity, ID50 was measured in vivo, in the rat blood pressure assay; + means slight antagonist effect; type: functional, organism-based; details: filed as antagonist
[5] = tested on: Angiotensin II receptor (Oryctolagus cuniculus); test: Angiotensin II-like agonist activity, measured in the in vitro rabbit aorta strip assay
[6] = species on record: Oryctolagus cuniculus; test: Antagonist activity pA2, was measured in the in vitro rabbit aorta strip assay; type: functional; details: read-out: pA2 (converted); how it was run: as §1
[7] = tested on: Rattus norvegicus; test: Residual ANG II-like antagonist activity, ID50 was measured in vivo, in the rat blood pressure assay; Partial angonist; type: functional, organism-based; details: filed as partial agonist

| Activity [5] [%] | Compound | Activity [1] | pA2 [2] | Blood pressure [3] [mmHg] | ID50 [4] | Kb [6] [nM] | ID50 [7] |
| --- | --- | --- | --- | --- | --- | --- | --- |
| – | CC[C@H](C)[C@H](NC(=O)[C@H](Cc1ccc([N+](=O)[O-])cc1)NC(=O)[C@@H](NC(=O)[C@H](CCCN=C(N)N)NC(=O)CNC)C(C)C)C(=O)N[C@@H](Cc1c[nH]cn1)C(=O)N1CCC[C@H]1C(=O)N[C@@H](Cc1ccccc1)C(=O)O (H-[Sar]RV[Phe(4-NO2)]IHPF-OH) | mixed agonist-antagonist effects seen above 100n g/mL | mixed agonist-antagonist effects seen above 100n g/mL | – | – | – | – |
| 11 | H-DRVFIHPF-OH | – | – | 20 | Partial antagonist | – | – |
| 0 | CC[C@H](C)[C@H](NC(=O)[C@H](Cc1ccc(I)cc1)NC(=O)[C@@H](NC(=O)[C@H](CCCN=C(N)N)NC(=O)CNC)C(C)C)C(=O)N[C@@H](Cc1c[nH]cn1)C(=O)N1CCC[C@H]1C(=O)N[C@@H](Cc1ccccc1)C(=O)O (H-[Sar]RV[Phe(4-I)]IHPF-OH) | – | – | 80 | – | 251 | Partial agonist |
